# Experimental data published in ChEMBL document CHEMBL2176874, “1-(sulfonyl)-5-(arylsulfonyl)indoline as activators of the tumor cell specific M2 isoform of pyruvate kinase” (Bioorg Med Chem Lett, 2012).
# Activity calls are given as the source filed them. The rule behind the calls is not given here.
# What was measured:
# [1] = biological target: Pyruvate kinase PKM (Homo sapiens) (UniProt P14618); assay: Activation of human pyruvate kinase M2 using phosphoenolpyruvate as substrate by kinaseGlo assay relative to control
# In short: (§1)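 Cell-free enzymatic pyruvate kinase activity assay. Maximal activation is expressed as the percentage rise in enzyme activity above basal level, with 0% set as enzyme activity without compound.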
# [2] = biological target: Pyruvate kinase PKM (Homo sapiens) (UniProt P14618); assay: Activation of human pyruvate kinase M2 using phosphoenolpyruvate as substrate assessed as concentration required for 50% activation by kinaseGlo assay
# [3] = Half life in human liver microsomes at 1 uM by LC-MS/MS analysis
# [4] = Efflux ratio of apparent permeability from basal to apical to apical to basal side of human Caco2 cells at 10 uM after 90 mins by LC-MS/MS analysis; conditions: Caco-2
# hERG (KCNH2) = hERG (KCNH2) (Homo sapiens, UniProt Q12809); assay: Inhibition of human ERG expressed in CHO cells at 1 uM measured up to 3 mins by whole cell patch clamp assay; format: cell-based; conditions: CHO cells expressing human ERG
# [5] = Apparent permeability from apical to basal side of human Caco2 cells at 10 uM after 90 mins by LC-MS/MS analysis; conditions: Caco-2
# [6] = Apparent permeability from basal to apical side of human Caco2 cells at 10 uM after 90 mins by LC-MS/MS analysis; conditions: Caco-2
# [7] = Serum protein binding in human at 1 uM after 5 hrs by LC-MS/MS analysis; format: ADME, cell-free; conditions: read-out: PB (converted)
# [8] = biological target: Pyruvate kinase PKLR (Homo sapiens) (UniProt P30613); assay: Activation of human pyruvate kinase R using phosphoenolpyruvate as substrate assessed as concentration required for 50% activation by kinaseGlo assay
# [9] = biological target: Pyruvate kinase PKM (Homo sapiens) (UniProt P14618); assay: Activation of human pyruvate kinase M1 using phosphoenolpyruvate as substrate by kinaseGlo assay relative to control; in short: as §1
# [10] = biological target: Pyruvate kinase PKLR (Homo sapiens) (UniProt P30613); assay: Activation of human pyruvate kinase R using phosphoenolpyruvate as substrate by kinaseGlo assay relative to control; in short: as §1
# [11] = biological target: Pyruvate kinase PKM (Homo sapiens) (UniProt P14618); assay: Activation of human pyruvate kinase M1 using phosphoenolpyruvate as substrate by kinaseGlo assay
# [12] = biological target: Pyruvate kinase PKLR (Homo sapiens) (UniProt P30613); assay: Activation of human pyruvate kinase L using phosphoenolpyruvate as substrate assessed as concentration required for 50% activation by kinaseGlo assay
# [13] = biological target: Pyruvate kinase PKLR (Homo sapiens) (UniProt P30613); assay: Activation of human pyruvate kinase L using phosphoenolpyruvate as substrate by kinaseGlo assay relative to control; in short: as §1
# Pyruvate kinase PKLR (Homo sapiens), sequence (P30613 whole entry, looked up): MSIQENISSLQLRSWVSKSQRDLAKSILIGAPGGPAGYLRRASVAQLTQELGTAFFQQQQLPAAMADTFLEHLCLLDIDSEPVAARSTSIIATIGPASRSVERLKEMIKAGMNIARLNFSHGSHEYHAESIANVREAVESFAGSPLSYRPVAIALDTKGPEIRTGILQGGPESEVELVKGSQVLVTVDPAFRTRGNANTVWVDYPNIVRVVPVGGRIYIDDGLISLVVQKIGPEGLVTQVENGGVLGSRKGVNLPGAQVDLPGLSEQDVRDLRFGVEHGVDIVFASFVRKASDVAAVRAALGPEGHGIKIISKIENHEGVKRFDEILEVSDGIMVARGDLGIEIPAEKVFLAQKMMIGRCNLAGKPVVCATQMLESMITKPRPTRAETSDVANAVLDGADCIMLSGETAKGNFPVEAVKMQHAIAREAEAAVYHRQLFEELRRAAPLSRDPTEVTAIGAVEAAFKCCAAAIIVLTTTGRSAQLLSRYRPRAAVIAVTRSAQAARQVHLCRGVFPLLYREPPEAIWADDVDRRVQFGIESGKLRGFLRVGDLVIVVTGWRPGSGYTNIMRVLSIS
# Pyruvate kinase PKM (Homo sapiens), sequence (P14618 2-531 limits assumed): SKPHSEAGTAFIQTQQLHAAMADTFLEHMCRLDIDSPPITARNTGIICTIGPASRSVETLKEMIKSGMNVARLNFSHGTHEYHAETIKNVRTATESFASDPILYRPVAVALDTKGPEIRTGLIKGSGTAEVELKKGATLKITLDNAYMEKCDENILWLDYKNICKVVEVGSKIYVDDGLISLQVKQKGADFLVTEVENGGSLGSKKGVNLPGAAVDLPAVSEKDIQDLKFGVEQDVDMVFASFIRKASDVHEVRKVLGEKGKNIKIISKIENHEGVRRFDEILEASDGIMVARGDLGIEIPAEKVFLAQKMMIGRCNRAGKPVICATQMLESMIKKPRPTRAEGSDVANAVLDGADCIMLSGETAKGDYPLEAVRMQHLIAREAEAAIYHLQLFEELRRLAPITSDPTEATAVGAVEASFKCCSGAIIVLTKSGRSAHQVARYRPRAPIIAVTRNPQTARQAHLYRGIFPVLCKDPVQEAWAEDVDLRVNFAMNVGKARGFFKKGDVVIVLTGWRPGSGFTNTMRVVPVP
# hERG (KCNH2), sequence (Q12809 whole entry): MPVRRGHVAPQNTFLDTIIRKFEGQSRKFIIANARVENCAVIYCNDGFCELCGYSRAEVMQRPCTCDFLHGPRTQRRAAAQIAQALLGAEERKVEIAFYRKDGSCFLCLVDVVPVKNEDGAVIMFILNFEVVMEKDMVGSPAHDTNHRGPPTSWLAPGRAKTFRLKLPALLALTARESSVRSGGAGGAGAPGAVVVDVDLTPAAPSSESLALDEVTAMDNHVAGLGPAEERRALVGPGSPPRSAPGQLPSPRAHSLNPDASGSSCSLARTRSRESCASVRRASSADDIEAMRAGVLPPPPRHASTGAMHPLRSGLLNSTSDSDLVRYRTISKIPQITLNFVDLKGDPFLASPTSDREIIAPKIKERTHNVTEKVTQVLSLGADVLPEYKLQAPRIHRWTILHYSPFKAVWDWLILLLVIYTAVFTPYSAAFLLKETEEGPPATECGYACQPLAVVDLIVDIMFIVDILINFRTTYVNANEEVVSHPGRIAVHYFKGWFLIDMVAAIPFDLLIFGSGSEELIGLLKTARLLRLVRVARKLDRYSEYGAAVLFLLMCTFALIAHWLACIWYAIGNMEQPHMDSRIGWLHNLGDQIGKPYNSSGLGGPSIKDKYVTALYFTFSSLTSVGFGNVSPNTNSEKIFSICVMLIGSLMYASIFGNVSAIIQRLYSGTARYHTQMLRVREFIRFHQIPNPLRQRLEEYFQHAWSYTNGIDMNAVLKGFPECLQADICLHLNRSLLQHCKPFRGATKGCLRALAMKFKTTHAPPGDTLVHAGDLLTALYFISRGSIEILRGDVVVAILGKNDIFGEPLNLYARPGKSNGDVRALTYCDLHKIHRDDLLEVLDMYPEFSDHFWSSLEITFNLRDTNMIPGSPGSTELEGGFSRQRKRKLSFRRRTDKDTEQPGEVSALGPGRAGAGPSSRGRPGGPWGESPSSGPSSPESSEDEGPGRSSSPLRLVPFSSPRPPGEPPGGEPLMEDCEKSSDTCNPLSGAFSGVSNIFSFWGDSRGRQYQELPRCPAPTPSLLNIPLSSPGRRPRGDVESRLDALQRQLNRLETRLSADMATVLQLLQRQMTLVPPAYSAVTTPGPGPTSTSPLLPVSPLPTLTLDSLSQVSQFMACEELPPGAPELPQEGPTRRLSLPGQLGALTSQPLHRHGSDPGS
Compound,max activation [1],Activity [2],also measured
CC1Cc2cc(NS(=O)(=O)c3ccc4c(c3)OCCO4)ccc2N1S(C)(=O)=O (racemic),32.5%,> 100 µM,
CC1Cc2cc(C(=O)c3ccc4c(c3)OCCO4)ccc2N1S(C)(=O)=O (racemic),,inactive,
CC1Cc2cc(S(=O)(=O)c3ccc4c(c3)OCCO4)ccc2N1S(=O)(=O)c1ccc(F)cc1 (racemic),159%,0.6 µM,
CS(=O)(=O)N1CCCc2cc(S(=O)(=O)c3ccc4c(c3)OCCO4)ccc21,152%,2.3 µM,
O=S(=O)(c1ccc2c(c1)CCN2S(=O)(=O)c1cccc(F)c1)c1ccc2c(c1)OCCO2,87%,0.03 µM,
Cc1cn(S(C)(=O)=O)c2ccc(S(=O)(=O)c3ccc4c(c3)OCCO4)cc12,154%,2.72 µM,
CCS(=O)(=O)N1CCc2cc(C(=O)CSc3ccc4c(c3)OCCCO4)ccc21,149%,0.51 µM,half-life at 1 µM ([3]; liver microsomes): 1.4 min
CCN(c1ccc(S(=O)(=O)c2ccc3c(c2)OCCO3)cc1)S(C)(=O)=O,100%,41 µM,
CC1Cc2cc(C(=O)CSc3ccc4c(c3)OCCO4)ccc2N1S(C)(=O)=O (racemic),164%,0.55 µM,half-life at 1 µM ([3]; liver microsomes): 3.4 min
CCS(=O)(=O)N1Cc2ccc(S(=O)(=O)c3ccc4c(c3)OCCO4)cc2C1,35%,0.02 µM,
CC1Cc2cc(S(=O)(=O)c3ccc4c(c3)OCCO4)ccc2N1S(=O)(=O)c1c(F)cccc1F (racemic),168%,0.5 µM,
CS(=O)(=O)n1ccc2cc(S(=O)(=O)c3ccc4c(c3)OCCO4)ccc21,98%,0.023 µM,
CS(=O)(=O)Nc1ccc(C(=O)CSc2ccc3c(c2)OCCO3)cc1,140%,2.5 µM,half-life at 1 µM ([3]; microsomes): 3.3 min
CCS(=O)(=O)N1CCc2cc(S(=O)(=O)c3ccc4c(c3)OCCO4)ccc21,89%,0.027 µM,
O=S(=O)(c1ccc2c(c1)CCN2S(=O)(=O)C1CC1)c1ccc2c(c1)OCCO2,105%,0.017 µM,
CS(=O)(=O)N1CCc2c1cc(F)c(S(=O)(=O)c1ccc3c(c1)OCCO3)c2F,78%,0.079 µM,

Compound,max activation [1],Activity [2],also measured
CC1Cc2cc(S(=O)(=O)c3ccc4c(c3)OCCO4)ccc2N1S(=O)(=O)c1ccccc1 (racemic),134%,0.6 µM,
CCN(c1ccc(S(=O)(=O)c2ccc3c(c2)OCCO3)c(C)c1)S(C)(=O)=O,160%,2.7 µM,
O=S(=O)(c1ccc2c(c1)CCN2S(=O)(=O)c1ccccc1)c1ccc2c(c1)OCCO2,122%,0.093 µM,
CC1Cc2cc(S(=O)(=O)c3ccc4c(c3)OCCO4)ccc2N1S(=O)(=O)Cc1ccccc1 (racemic),111%,1.6 µM,
CCS(=O)(=O)N1CCc2cc(C(=O)CSc3ccc(F)cc3F)ccc21,171%,4.1 µM,
CC(C)N(c1ccc(S(=O)(=O)c2ccc3c(c2)OCCO3)cc1)S(C)(=O)=O,194%,2.8 µM,
CS(=O)(=O)N1Cc2ccc(S(=O)(=O)c3ccc4c(c3)OCCO4)cc2C1,125%,0.017 µM,"efflux ratio at 1.5 h, 10 µM [4]: 1.06; half-life at 1 µM ([3]; liver microsomes): > 45 min; inhibition at 0.05 h, 1 µM (hERG (KCNH2)): 7.3%; Papp A→B at 1.5 h, 10 µM [5]: 30.4 ×10⁻⁶ cm/s; Papp B→A at 1.5 h, 10 µM [6]: 32.4 ×10⁻⁶ cm/s; fraction unbound at 5 h, 1 µM [7]: 0.091"
CS(=O)(=O)N1CCCc2cc(C(=O)CSc3ccc4c(c3)OCCO4)ccc21,107%,1.3 µM,
O=P(O)(O)OC[C@H]1O[C@@](O)(COP(=O)(O)O)[C@@H](O)[C@@H]1O,148%,0.08 µM,
CC1Cc2cc(S(=O)(=O)c3ccc4c(c3)OCCO4)ccc2N1S(C)(=O)=O (racemic),148%,2 µM,"efflux ratio at 1.5 h, 10 µM [4]: 0.59; half-life at 1 µM ([3]; liver microsomes): 31.5 min; Papp A→B at 1.5 h, 10 µM [5]: 20.4 ×10⁻⁶ cm/s; Papp B→A at 1.5 h, 10 µM [6]: 12.1 ×10⁻⁶ cm/s; fraction unbound at 5 h, 1 µM [7]: 0.075"
CS(=O)(=O)N1CCc2cc(S(=O)(=O)c3ccc4c(c3)OCCO4)ccc21,106%,0.045 µM,"Activity [8]: > 100 µM; efflux ratio at 1.5 h, 10 µM [4]: 1.14; max activation [9]: inactive; half-life at 1 µM ([3]; microsomes): 26 min; inhibition at 0.05 h, 1 µM (hERG (KCNH2)): 9%; max activation [10]: 34%; Activity [11]: inactive; Papp A→B at 1.5 h, 10 µM [5]: 37.5 ×10⁻⁶ cm/s; Papp B→A at 1.5 h, 10 µM [6]: 43 ×10⁻⁶ cm/s; Activity [12]: > 100 µM; max activation [13]: 33%; fraction unbound at 5 h, 1 µM [7]: 0.059"
CC(C)CS(=O)(=O)N1Cc2ccc(S(=O)(=O)c3ccc4c(c3)OCCO4)cc2C1,91.5%,0.189 µM,
CC1Cc2cc(S(=O)(=O)Nc3ccc4c(c3)OCCO4)ccc2N1S(C)(=O)=O (racemic),25.5%,51 µM,
O=S(=O)(c1ccc2c(c1)CN(S(=O)(=O)c1ccccc1)C2)c1ccc2c(c1)OCCO2,140%,0.061 µM,
COc1cccc(S(=O)(=O)N2c3ccc(S(=O)(=O)c4ccc5c(c4)OCCO5)cc3CC2C)c1 (racemic),119%,0.8 µM,
CCS(=O)(=O)N1CCc2cc(C(=O)CSc3cccc(OC)c3)ccc21,110%,2.4 µM,
